Each structure is given as a SMILES string.

The values that follow come from ChEMBL document CHEMBL1135409, “Structure-activity relationships of a novel class of endothelin-A receptor antagonists and discovery of potent and selective receptor antagonist, 2-(benzo[1,3]dioxol-5-yl)-6-isopropyloxy-4-(4-methoxyphenyl)-2H-chromene-3-carboxylic acid (S-1255). 1. Study on structure-activity relationships and …” (J Med Chem, 2002).

The target of one assay is T1, Endothelin-1 receptor (Rattus norvegicus, UniProt P26684).
T1 sequence (P26684 whole entry): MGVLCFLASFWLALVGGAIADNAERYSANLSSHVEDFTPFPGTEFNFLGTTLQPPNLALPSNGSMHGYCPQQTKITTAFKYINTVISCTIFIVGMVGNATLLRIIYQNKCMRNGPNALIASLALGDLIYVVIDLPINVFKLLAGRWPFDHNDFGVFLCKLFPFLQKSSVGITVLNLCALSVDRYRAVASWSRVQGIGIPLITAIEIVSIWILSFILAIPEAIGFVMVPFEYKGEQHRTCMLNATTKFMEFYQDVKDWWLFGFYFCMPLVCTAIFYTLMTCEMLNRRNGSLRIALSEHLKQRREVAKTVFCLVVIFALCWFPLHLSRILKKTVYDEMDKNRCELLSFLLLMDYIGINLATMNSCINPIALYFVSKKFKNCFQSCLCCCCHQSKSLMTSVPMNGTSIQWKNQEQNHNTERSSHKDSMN
Kind of assay: Binding affinity for endothelin A receptor by inhibition of [125I]ET1 binding in rat aorta smooth muscle cells. The assay is classed as tissue-based.

Assay [1] deals with T2, Endothelin receptor type B (Sus scrofa, UniProt P35463).
T2 sequence (P35463 whole entry): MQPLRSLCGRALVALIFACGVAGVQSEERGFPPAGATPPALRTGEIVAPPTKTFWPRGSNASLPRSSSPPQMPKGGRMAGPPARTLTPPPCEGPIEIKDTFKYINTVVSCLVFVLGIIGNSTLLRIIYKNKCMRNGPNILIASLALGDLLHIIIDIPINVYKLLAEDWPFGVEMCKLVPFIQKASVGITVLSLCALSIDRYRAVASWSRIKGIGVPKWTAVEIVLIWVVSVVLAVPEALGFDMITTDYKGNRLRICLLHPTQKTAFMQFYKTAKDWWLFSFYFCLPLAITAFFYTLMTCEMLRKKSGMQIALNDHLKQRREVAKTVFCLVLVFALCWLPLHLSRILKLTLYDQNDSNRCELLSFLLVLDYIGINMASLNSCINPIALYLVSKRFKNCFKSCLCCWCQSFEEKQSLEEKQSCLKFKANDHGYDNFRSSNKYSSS
Kind of assay: Binding affinity to endothelin B receptor measured by inhibition of [125I]ET-3 binding recombinant pig ET-B receptor expressed in COS-7 cells. It counts as cell-based. Put shortly:
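COS cells transfected with porcine ETB cDNA, in Hank's solution with 20 mM HEPES and protease inhibitors. Stopped by filtration on GF/C filters presoaked in 1% polyethylenimine, washed with 50 mM Tris-HCl pH 7.4, then counted. Nonspecific binding taken with 0.1 μM ET-3.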

For orientation: IC50 means the point on the concentration scale where inhibition reaches its midpoint. Take `CCCCC1=C(c2nnn[nH]2)C(c2ccc3c(c2)OCO3)Oc2ccc(OC(C)C)cc21` (configuration not stated): the IC50 at Endothelin-1 receptor is 18 nM. As to `COc1ccc([C@@H]2c3cc(OC(C)C)ccc3O[C@H](c3ccc4c(c3)OCO4)[C@H]2C(=O)O)cc1`, the concentration for half-maximal inhibition (IC50) turned out to be 3400 nM in assay [1] and 1.3 nM on Endothelin-1 receptor.

With `CCCOC1=C(C(=O)O)C(c2ccc3c(c2)OCO3)Oc2ccccc21` (configuration not stated), the half-inhibitory concentration (IC50) in assay [1] stood at 10000 nM; at Endothelin-1 receptor it was 160 nM.

`CCCCOc1ccc2c(c1)C(c1ccc3c(c1)OCO3)=C(C(=O)O)C(c1ccccc1OC)O2` (configuration not stated): the IC50 turned out to be 760 nM in assay [1] and 130 nM at Endothelin-1 receptor. Consider `COc1ccc(C2=C(C(=O)NS(C)(=O)=O)C(c3ccc4c(c3)OCO4)Oc3ccc(OC(C)C)cc32)cc1` (configuration not stated), for which the 50% inhibitory concentration (IC50) on Endothelin-1 receptor stood at 1.8 nM. For the compound `CCCCOc1ccc2c(c1)C(c1ccc3c(c1)OCO3)=C(C(=O)O)C(c1ccc(OC)c(OC)c1)O2` (configuration not stated), the 50% inhibitory concentration (IC50) in assay [1] is 400 nM; at Endothelin-1 receptor, 810 nM. The compound `COc1ccc(C2=C(C(=O)O)C(c3ccc4c(c3)OCO4)Oc3ccc(OC(C)C)cc32)cc1` (configuration not stated) returned a half-maximal inhibitory concentration (IC50) at Endothelin-1 receptor of 0.51 nM. As to `CCCCOc1ccc2c(c1)C(c1ccc3c(c1)OCO3)=C(C(=O)O)C(c1ccc(OC)cc1)O2` (configuration not stated), the concentration for half-maximal inhibition (IC50) in assay [1] amounted to 43 nM.

With `COc1cccc(C2=C(C(=O)O)C(c3ccc4c(c3)OCO4)Oc3ccc(OC(C)C)cc32)c1` (configuration not stated), the IC50 was found to be 470 nM in assay [1] and 1.6 nM at Endothelin-1 receptor. Regarding `CC(C)Oc1ccc2c(c1)C(OCCCC#N)=C(C(=O)O)C(c1ccc3c(c1)OCO3)O2` (configuration not stated), the half-maximal inhibitory concentration (IC50) amounted to 5800 nM in assay [1] and 6.8 nM on Endothelin-1 receptor. `CCCCOC1=C(C(=O)O)C(c2ccc3c(c2)OCO3)Oc2cc(OCCC)ccc21` (configuration not stated): the concentration for half-maximal inhibition (IC50) in assay [1] is 2800 nM. Consider `CC(C)Oc1ccc2c(c1)C(c1ccc(OCc3ccccc3)cc1)=C(C(=O)O)C(c1ccc3c(c1)OCO3)O2` (configuration not stated), for which the IC50 in assay [1] was 600 nM; on Endothelin-1 receptor, 6.3 nM.

As to `COc1ccccc1C1=C(C(=O)O)C(c2ccc3c(c2)OCO3)Oc2ccc(OC(C)C)cc21` (configuration not stated), the IC50 in assay [1] is 3500 nM; at Endothelin-1 receptor it was 3 nM.

Consider `CCCOc1ccc2c(c1)C(c1ccc3c(c1)OCO3)=C(C(=O)O)C(c1ccc3c(c1)OCO3)O2` (configuration not stated), for which the IC50 in assay [1] worked out at 80 nM; on Endothelin-1 receptor, 43 nM. Regarding `Cc1ccc(C2=C(C(=O)O)C(c3ccc4c(c3)OCO4)Oc3ccccc32)cc1` (configuration not stated), the IC50 came out at 6900 nM in assay [1] and 530 nM on Endothelin-1 receptor. As to `CC(C)Oc1ccc2c(c1)C(c1ccc(C(C)C)cc1)=C(C(=O)O)C(c1ccc3c(c1)OCO3)O2` (configuration not stated), the results for the half-maximal inhibitory concentration (IC50) (in assay [1]; on Endothelin-1 receptor) were 750 nM and 4.9 nM, respectively. Consider `CCCCOC1=C(C(=O)O)C(c2ccc3c(c2)OCO3)Oc2cccc(OCCC)c21` (configuration not stated), for which the 50% inhibitory concentration (IC50) in assay [1] came out at 6000 nM. For `COc1ccc(C2=C(C(N)=O)C(c3ccc4c(c3)OCO4)Oc3ccc(OC(C)C)cc32)cc1` (configuration not stated), the half-maximal inhibitory concentration (IC50) at Endothelin-1 receptor was 630 nM.

On Endothelin-1 receptor, `COC(=O)C1=C(c2ccc(OC)cc2)c2cc(OC(C)C)ccc2OC1c1ccc2c(c1)OCO2` (configuration not stated) displayed an IC50 greater than 10000 nM.

Regarding `O=C(O)C1=C(c2ccccc2)c2ccccc2OC1c1ccc2c(c1)OCO2` (configuration not stated), the results for the IC50 (in assay [1]; at Endothelin-1 receptor) were greater than 100000 nM and 780 nM, respectively.

On to `CC(C)Oc1ccc2c(c1)C(Cl)=C(C(=O)O)C(c1ccc3c(c1)OCO3)O2` (configuration not stated), for which the half-inhibitory concentration (IC50) in assay [1] came out at 7200 nM; at Endothelin-1 receptor it was 12 nM. On to `CCCC[C@@H]1c2cc(OC(C)C)ccc2O[C@H](c2ccc3c(c2)OCO3)[C@H]1C(=O)O`, for which the 50% inhibitory concentration (IC50) on Endothelin-1 receptor is 77 nM. As to `CCCCCCCOC1=C(C(=O)O)C(c2ccc3c(c2)OCO3)Oc2ccc(OC(C)C)cc21` (configuration not stated), the IC50 came to 410 nM in assay [1] and 4.7 nM at Endothelin-1 receptor.

As to `CCCOc1ccc2c(c1)C(c1ccc3c(c1)OCO3)=C(C(=O)O)C(c1ccc(OC)cc1)O2` (configuration not stated), the values for the IC50 (in assay [1]; on Endothelin-1 receptor) were 72 nM and 220 nM, respectively. For `CC(C)c1ccc(C2=C(C(=O)O)C(c3ccc4c(c3)OCO4)Oc3ccccc32)cc1` (configuration not stated), the IC50 in assay [1] was 2100 nM; at Endothelin-1 receptor, 83 nM. For `COc1ccc(CC2=C(C(=O)O)C(c3ccc4c(c3)OCO4)Oc3ccc(OC(C)C)cc32)cc1` (configuration not stated), the IC50 at Endothelin-1 receptor is 0.32 nM. In the case of `O=C(O)C1=C(c2ccc(Cl)cc2)c2ccccc2OC1c1ccc2c(c1)OCO2` (configuration not stated), the IC50 was 5800 nM in assay [1] and 800 nM at Endothelin-1 receptor. On the same counts, the results for `COc1cccc(C2=C(C(=O)O)C(c3ccc4c(c3)OCO4)Oc3ccccc32)c1` (configuration not stated) are 2800 nM and 700 nM.

Turning to `CCCCC1=C(C(=O)OC)C(c2ccc3c(c2)OCO3)Oc2ccc(OC(C)C)cc21` (configuration not stated), the concentration for half-maximal inhibition (IC50) at Endothelin-1 receptor was greater than 10000 nM. Compound `CC(C)Oc1ccc2c(c1)C(c1ccc(F)cc1)=C(C(=O)O)C(c1ccc3c(c1)OCO3)O2` (configuration not stated) had an IC50 at Endothelin-1 receptor of 8 nM. On to `O=C(O)C1=Cc2ccccc2OC1c1ccc2c(c1)OCO2` (configuration not stated), for which the IC50 in assay [1] was greater than 100000 nM; on Endothelin-1 receptor, 67000 nM.

In the case of `CC(C)Oc1ccc2c(c1)C(c1ccc(O)cc1)=C(C(=O)O)C(c1ccc3c(c1)OCO3)O2` (configuration not stated), the 50% inhibitory concentration (IC50) in assay [1] worked out at 4800 nM; on Endothelin-1 receptor, 4.1 nM. As to `CCOC1=C(C(=O)O)C(c2ccc3c(c2)OCO3)Oc2ccccc21` (configuration not stated), the half-maximal inhibitory concentration (IC50) in assay [1] came out at 15000 nM; at Endothelin-1 receptor, 290 nM. As to `COc1ccccc1C1=C(C(=O)O)C(c2ccc3c(c2)OCO3)Oc2ccccc21` (configuration not stated), the figures for the 50% inhibitory concentration (IC50) (in assay [1]; on Endothelin-1 receptor) were 31000 nM and 2200 nM, respectively. For `COc1ccc(CCOC2=C(C(=O)O)C(c3ccc4c(c3)OCO4)Oc3ccc(OC(C)C)cc32)cc1` (configuration not stated), the half-maximal inhibitory concentration (IC50) stood at 200 nM in assay [1] and 3 nM on Endothelin-1 receptor.

Turning to `CC(C)Oc1ccc2c(c1)C(c1ccc3c(c1)OCO3)=C(C(=O)O)C(c1ccc(C(C)C)cc1)O2` (configuration not stated), the 50% inhibitory concentration (IC50) in assay [1] came to 2700 nM. In the case of `CCCCOc1ccc(C2Oc3ccc(OCCCC)cc3C(c3ccc4c(c3)OCO4)=C2C(=O)O)cc1` (configuration not stated), the concentration for half-maximal inhibition (IC50) in assay [1] was 3600 nM; at Endothelin-1 receptor, 5200 nM. In the case of `CCCCCCCCCCOC1=C(C(=O)O)C(c2ccc3c(c2)OCO3)Oc2ccc(OC(C)C)cc21` (configuration not stated), the figures for the IC50 (in assay [1]; at Endothelin-1 receptor) were 7600 nM and 130 nM, respectively.

`CCCCC1=C(C(=O)NS(C)(=O)=O)C(c2ccc3c(c2)OCO3)Oc2ccc(OC(C)C)cc21` (configuration not stated): the IC50 on Endothelin-1 receptor stood at 48 nM. `CC(C)Oc1ccc2c(c1)C(c1ccccc1)=C(C(=O)O)C(c1ccc3c(c1)OCO3)O2` (configuration not stated) registered a concentration for half-maximal inhibition (IC50) at Endothelin-1 receptor of 3 nM.

In the case of `COc1ccc(C2=C(C(=O)O)C(c3ccc4c(c3)OCO4)Oc3c(OC)cccc32)cc1` (configuration not stated), the half-inhibitory concentration (IC50) in assay [1] is 4000 nM.

For the compound `CCCCOc1ccc2c(c1)C(c1ccc3c(c1)OCO3)=C(C(=O)O)C(c1ccc(OC3CCCC3)cc1)O2` (configuration not stated), the IC50 amounted to 2200 nM in assay [1] and 4800 nM on Endothelin-1 receptor. Turning to `CCCCCOC1=C(C(=O)O)C(c2ccc3c(c2)OCO3)Oc2ccccc21` (configuration not stated), the IC50 was 1100 nM in assay [1] and 29 nM on Endothelin-1 receptor. For `CCCCOc1ccc2c(c1)C(c1ccc3c(c1)OCO3)=C(C(=O)O)C(c1cc(OC)ccc1OC)O2` (configuration not stated), the IC50 was 1600 nM in assay [1] and 160 nM on Endothelin-1 receptor. Take `CC(C)Oc1ccc2c(c1)C(c1ccc3c(c1)OCO3)=C(C(=O)O)C(c1ccc3c(c1)OCO3)O2` (configuration not stated): the IC50 in assay [1] came out at 170 nM; on Endothelin-1 receptor, 3.2 nM.

`CCOC1=C(C(=O)O)C(c2ccc3c(c2)OCO3)Oc2ccc(OC(C)C)cc21` (configuration not stated): the IC50 in assay [1] was 2800 nM; at Endothelin-1 receptor, 2.2 nM. `CCCCC1=C(C(N)=O)C(c2ccc3c(c2)OCO3)Oc2ccc(OC(C)C)cc21` (configuration not stated) displayed an IC50 on Endothelin-1 receptor of 410 nM. Regarding `CCCCOc1ccc2c(c1)C(c1ccc3c(c1)OCO3)=C(C(=O)O)C(c1ccc(OC)cc1OC)O2` (configuration not stated), the IC50 came to 35 nM in assay [1] and 18 nM on Endothelin-1 receptor. On the same counts, the results for `O=C(O)C1=C(c2ccc3c(c2)OCO3)c2ccccc2OC1c1ccc2c(c1)OCO2` (configuration not stated) are 710 nM and 350 nM. In turn, `C=CCCCOC1=C(C(=O)O)C(c2ccc3c(c2)OCO3)Oc2ccc(OC(C)C)cc21` (configuration not stated) displayed an IC50 on Endothelin-1 receptor of 0.33 nM.
